Measurements: ChEMBL document CHEMBL1133631, “Synthesis of potent agonists of the D-myo-inositol 1,4, 5-trisphosphate receptor based on clustered disaccharide polyphosphate analogues of adenophostin A” (J Med Chem, 2000)

Assays:
[1] = tested on: IP3 receptor (Rattus norvegicus); assay: Concentration response relationship was fitted to logistic equations using kaleidagraph software from which maximal response was measured.
[2] = Hill coefficient for [Ca2+] release was evaluated; assay type: functional
In short: (§1)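 Saponin-permeabilized hepatocytes (10⁶ cells·mL⁻¹, 10 µg·mL⁻¹ saponin) loaded to steady state with ⁴⁵Ca²⁺ (20 µCi·mL⁻¹) for 5 min at 37 °C in cytosol-like medium (free Ca²⁺ 200 nM, 7.5 mM ATP, FCCP, PIPES pH 7.0). Cells diluted 5-fold into ATP-free medium with 1.25 µM thapsigargin; ligand added after 15 s, stores filtered 60 s later. Logistic fits gave maximal response, EC50 and Hill slope; means ± SEM.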

[3] = Hill coefficient for equilibrium binding was evaluated (Inositol 1,4,5-trisphosphate receptor)
In short: (§2)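 Membranes from livers of male Wistar rats were Percoll-purified. A 0.1 mg protein sample in 50 mM Tris, 1 mM EGTA, pH 8.3 was incubated 5 min at 4 °C with [³H]IP₃ (45 nCi, 40 Ci/mmol) and competing ligand. The incubation was stopped by centrifugation, and pellets were scintillation-counted. Parameters came from logistic fits. Nonspecific binding was 10–15%. Triplicate, means ± SEM.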

[4] = Concentration response relationship was used to measure half-maximally effective agonist concentration.; assay type: functional
In short: as §1

[5] = Ratio of EC50 and Kd; assay type: functional
[6] = Binding affinity was measured by equilibrium competing with [3H]IP3 (Inositol 1,4,5-trisphosphate receptor)
In short: as §2

[7] = tested on: IP3 receptor (Rattus norvegicus); assay: [Ca2+] release with 10 uM was measured by non-specific binding method.
[8] = tested on: IP3 receptor (Rattus norvegicus); assay: Maximal Ca+ release response was determined from permeabilized rat hepatocyte assay
[9] = compound was tested and the Ratio of EC50 and Kd was found out.; assay type: functional

SMILES | Hill slope [3] | EC50 [4] [nM] | Ratio [5] | Kd [6] [nM] | IP3-sensitive Ca2+ stores [7] [%] | Ratio [9] | Max response [1] [%] | Hill slope [2] | Max response [8] [%]
O=P(O)(O)OC1[C@@H](OP(=O)(O)O)C(O)C(O)[C@@H](OP(=O)(O)O)[C@H]1O (stereo partly specified) | 0.88 | 201 | 120 | 1.7 | – | – | 32 | 2.9 | –
O=P(O)(O)OC1[C@@H](OP(=O)(O)O)C(CO)O[C@@H](O[C@@H]2[C@H](OP(=O)(O)O)C(OCCCc3ccccc3)O[C@@H]2CO)[C@H]1O (stereo partly specified) | 1.16 | 381 | – | 3.1 | 87 | 123 | – | 3.9 | 34
CCCOC1O[C@H](CO)[C@H](O[C@@H]2OC(CO)[C@H](OP(=O)(O)O)C(OP(=O)(O)O)[C@@H]2O)[C@@H]1OP(=O)(O)O (stereo partly specified) | 0.97 | 491 | – | 4.7 | 87 | 104 | – | 2.1 | 42
CO[C@@H]1O[C@H](CO)[C@@H](O[C@H]2O[C@@H](CO)[C@@H](OP(=O)(O)O)[C@H](OP(=O)(O)O)[C@@H]2O)[C@H]1OP(=O)(O)O | 0.99 | 484 | – | 4.4 | 89 | 110 | – | 3.4 | 33

More lines, main results first:

Hill slope [3] | EC50 [4] [nM] | Ratio [5] | Kd [6] [nM] | IP3-sensitive Ca2+ stores [7] [%] | Ratio [9] | SMILES | Max response [1] [%] | Hill slope [2] | Max response [8] [%]
1.04 | 161 | 37 | 4.3 | 101 | – | O=P(O)(O)OC1[C@@H](OP(=O)(O)O)C(CO)O[C@@H](O[C@@H]2[C@H](OP(=O)(O)O)C(OCCCc3cc(CCCOC4O[C@H](CO)[C@H](O[C@@H]5OC(CO)[C@H](OP(=O)(O)O)C(OP(=O)(O)O)[C@@H]5O)[C@@H]4OP(=O)(O)O)c(CCCOC4O[C@H](CO)[C@H](O[C@@H]5OC(CO)[C@H](OP(=O)(O)O)C(OP(=O)(O)O)[C@@H]5O)[C@@H]4OP(=O)(O)O)cc3CCCOC3O[C@H](CO)[C@H](O[C@@H]4OC(CO)[C@H](OP(=O)(O)O)C(OP(=O)(O)O)[C@@H]4O)[C@@H]3OP(=O)(O)O)O[C@@H]2CO)[C@H]1O (stereo partly specified) | 42 | 2.1 | –
0.95 | 215 | 60 | 3.6 | 92 | – | O=P(O)(O)OC1[C@@H](OP(=O)(O)O)C(CO)O[C@@H](O[C@@H]2[C@H](OP(=O)(O)O)C(OCCCc3ccc(CCCOC4O[C@H](CO)[C@H](O[C@@H]5OC(CO)[C@H](OP(=O)(O)O)C(OP(=O)(O)O)[C@@H]5O)[C@@H]4OP(=O)(O)O)cc3)O[C@@H]2CO)[C@H]1O (stereo partly specified) | 31 | 2.2 | –
